Screens as filed in PubChem BioAssay.
Shown are actives, neighbours in structure and some others; about 3% of the full set was active somewhere.
UBC13 polyUb – inhibitors of human UBC13 polyubiquitin chain formation | P61088 | TR-FRET | inhibition, % at 20 µM | 0.47% of 330,000 active | AID 485273; in the data active means inhibition above about 45%, passing the limit was not always enough
SENP7 inh – SENP7 protease inhibition | inhibition, % at 5 µM | recombinant SENP7, Z-RLRGG-aminoluciferin luminescence, 40 min | 1.5% of 330,000 active | AID 434973;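 active means inhibition above about 50% at the single test dose, limit read from the data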;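 further: plate controls were DMSO with enzyme for no effect and no enzyme buffer wells for full effect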
Target sequence (Q9BQF6 706-1050 limits assumed): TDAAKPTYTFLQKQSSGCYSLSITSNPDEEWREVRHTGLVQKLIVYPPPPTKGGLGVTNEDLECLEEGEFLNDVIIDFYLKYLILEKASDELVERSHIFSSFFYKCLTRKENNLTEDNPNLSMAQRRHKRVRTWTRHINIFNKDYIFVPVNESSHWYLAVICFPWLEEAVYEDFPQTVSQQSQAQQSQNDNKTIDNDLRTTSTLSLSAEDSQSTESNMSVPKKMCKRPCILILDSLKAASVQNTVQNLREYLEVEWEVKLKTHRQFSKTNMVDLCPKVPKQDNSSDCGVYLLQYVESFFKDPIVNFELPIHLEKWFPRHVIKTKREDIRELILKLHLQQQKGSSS
SENP6 block – SENP6 protease inhibition; Q9GZR1; Recombinant SENP6 catalytic domain, aminoluciferin luminescence; inhibition, % at 10 µM; 1.8% of 330,000 active; AID 2599;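 active means inhibition above about 50% at the single tested dose, limit read from the data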;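 further: plate controls were DMSO wells with enzyme for no effect and DMSO wells lacking enzyme for full effect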
SENP8 block-1 – inhibitors of human SENP8 protease; Q96LD8; purified SENP8, Z-RLRGG-aminoluciferin cleavage, luminescence; inhibition, % at 10 µM; 1.2% of 330,000 active; AID 2540; in the data active means inhibition above about 50%
Target sequence (Q96LD8 whole entry, looked up): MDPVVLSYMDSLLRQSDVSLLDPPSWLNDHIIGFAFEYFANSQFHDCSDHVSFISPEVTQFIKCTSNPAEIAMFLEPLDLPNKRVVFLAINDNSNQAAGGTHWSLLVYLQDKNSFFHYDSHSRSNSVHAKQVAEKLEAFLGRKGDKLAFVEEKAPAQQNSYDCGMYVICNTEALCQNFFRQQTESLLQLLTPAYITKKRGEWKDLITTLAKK
Apaf1 inhib – blocks human Apaf-1 apoptosome activity; reconstituted apoptosome caspase-3 activity, DEVD-Rh110 fluorescence; inhibition, % at 20 µM; 0.71% of 330,000 active; AID 489030; active means inhibition of at least 40% at 20 µM;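 further: plate controls were DMSO wells for no effect and DEVD-CHO caspase inhibitor wells for full effect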
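Assay system – apoptosome proteins · Medium – Hepes buffer, pH 7.5 · Also added – cytochrome c with DEVD-Rh110 · Timing – 30 min compound preincubation, 50 min activation, room temperature · Detection – Rh110 fluorescence, excitation 480 nm, emission 540 nm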
SENP8 block-2 – blocks human SENP8 cleavage of Nedd8 substrate | Q96LD8 | recombinant SENP8, Nedd8 substrate fluorescence | inhibition, % at 20 µM | 0.64% of 360,000 active; in the data active means inhibition mostly above about 40%, no sharp cut-off; inactive means mostly below about 27%
SENP8 inh conf – SENP8 (human) inhibition, single concentration confirmation; shares compounds with SENP8 block-2; purified SENP8, Nedd8-AMC/pro-Nedd8 cleavage fluorescence, 30 min; inhibition, % at 25 µM; 15% of 1,400 active; AID 624319; in the data active means inhibition mostly above about 39%, no sharp cut-off; inactive means mostly below about 34%
The depositor's hits bear a star.

Cc1ccc(S(=O)(=O)N[C@H](C(=O)N2CCC(C(=O)N[C@H](C(=O)O)c3ccccc3)CC2)C(C)C)cc1 was read as UBC13 polyUb -6, SENP7 inh 7, SENP6 block -7, SENP8 block-1 -6, Apaf1 inhib -5, SENP8 block-2 48* and SENP8 inh conf 11.
For COc1ccc(N2CC(C(=O)N[C@@H](C)C(=O)N[C@H](CO)c3ccccc3)CC2=O)cc1 (some centres undefined) the results were UBC13 polyUb 1, SENP7 inh 1, SENP6 block -9, SENP8 block-1 1, Apaf1 inhib -7, SENP8 block-2 53* and SENP8 inh conf 13.
For COc1ccc(C(=O)C(CCCCC(CN(C)C)C(=O)c2ccc(OC)cc2)CN(C)C)cc1 (centres undefined) the results were UBC13 polyUb 0, SENP7 inh -1, SENP6 block -10, SENP8 block-1 0, Apaf1 inhib -6, SENP8 block-2 42* and SENP8 inh conf 12.
`CCN1CCCC1CNC(=O)c1cc2c(-c3cccc(OC)c3)nn(C)c2s1` (centres undefined) gave UBC13 polyUb 39, SENP7 inh 2, SENP6 block -2, SENP8 block-1 10, Apaf1 inhib 1 and SENP8 block-2 inactive.
`COc1ccc(NC(C)=O)cc1NC(=O)C1CCCN1C(=O)c1cccs1` (centres undefined) gave UBC13 polyUb 0, SENP7 inh -3, SENP6 block -3, SENP8 block-1 -1, Apaf1 inhib 5 and SENP8 block-2 12.
For CCN(c1ccccc1)S(=O)(=O)c1cc([N+](=O)[O-])ccc1N the results were UBC13 polyUb 0, SENP7 inh 5, SENP6 block -17, SENP8 block-1 2, Apaf1 inhib 8 and SENP8 block-2 34.
Screening CSCC[C@H](NC(=O)N1CCn2c1nc1ccccc12)C(=O)N[C@H](Cc1ccccc1)C(=O)O returned UBC13 polyUb -9, SENP7 inh 12, SENP6 block -1, SENP8 block-1 1, Apaf1 inhib -7, SENP8 block-2 49* and SENP8 inh conf 9.
For CCOC(=O)c1sc(NC(=O)CSCc2c(C)noc2C)nc1C the results were UBC13 polyUb 1, SENP7 inh 3, SENP6 block -20, SENP8 block-1 -11, Apaf1 inhib -1 and SENP8 block-2 0.
For O=C(c1cc([N+](=O)[O-])ccc1N1CCOCC1)N1CCN(S(=O)(=O)c2cc(Cl)ccc2Cl)CC1 the results were UBC13 polyUb -11, SENP7 inh -2, SENP6 block -9, SENP8 block-1 -2, Apaf1 inhib 10 and SENP8 block-2 10.
Screening O=C(C1=NOC2(C1)C(=O)N(Cc1ccccc1)c1ccccc12)N1CCOCC1 (centres undefined) returned SENP8 block-2 8.
`NC(=O)CC(NC(=O)c1ccccc1)c1ccc(NC2CCCC2)c([N+](=O)[O-])c1` (centres undefined) gave UBC13 polyUb -78, SENP7 inh 3, SENP6 block 3, SENP8 block-1 4, Apaf1 inhib -3, SENP8 block-2 41* and SENP8 inh conf 24.
COc1ccc([N+](=O)[O-])cc1NC(=O)C(C)N1CCN(C(=O)c2ccco2)CC1 (centres undefined) was read as UBC13 polyUb -4, SENP7 inh -9, SENP6 block -13, SENP8 block-1 0, Apaf1 inhib 8, SENP8 block-2 38* and SENP8 inh conf 16.
CCOC(=O)C1(CC2CCCCO2)CCN(Cc2cn[nH]c2-c2cccc(F)c2)CC1 (centres undefined) was read as UBC13 polyUb -7, SENP7 inh -3, SENP6 block -9, SENP8 block-1 -8, Apaf1 inhib -6, SENP8 block-2 45* and SENP8 inh conf 15.
`Oc1ccc(C[C@@H]2CNCCN2CCc2cc(C(F)(F)F)cc(C(F)(F)F)c2)cc1` gave UBC13 polyUb 34, SENP7 inh 3, SENP6 block -2, SENP8 block-1 -10, Apaf1 inhib 32 and SENP8 block-2 15.
For C=CCn1c(C)cc(C(=O)CSc2nnc(NC(C)C)s2)c1C the results were UBC13 polyUb -1, SENP7 inh 4, SENP6 block 11, SENP8 block-1 2, Apaf1 inhib -5, SENP8 block-2 44* and SENP8 inh conf 7.
For O=C(OCc1ccc(Cl)c(Cl)c1)c1cnccn1 the results were UBC13 polyUb 1, SENP7 inh 1, SENP6 block 9, SENP8 block-1 -17, Apaf1 inhib 14, SENP8 block-2 45* and SENP8 inh conf -9.
For O=[N+]([O-])c1ccc(N2CCN(S(=O)(=O)c3ccccc3)CC2)cc1NCc1cccnc1 the results were UBC13 polyUb -14, SENP7 inh -6, SENP6 block 0, SENP8 block-1 -4, Apaf1 inhib 16, SENP8 block-2 50* and SENP8 inh conf 14.
`COc1cccc(O)c1CN1CCC(C(=O)Nc2ccc(Oc3cccnc3)cc2)CC1` gave UBC13 polyUb 0, SENP7 inh -1, SENP6 block 0, SENP8 block-1 -10, Apaf1 inhib 16 and SENP8 block-2 4.
For COc1ccc(NC(=O)Cn2nnc(-c3ccccc3)c2COc2ccc3ccccc3c2)cn1 the results were SENP8 block-2 8.
For Clc1cccc(Cc2c(-c3cccc(Br)c3)nc3c4ccccc4ccn23)c1 the results were SENP8 block-2 -183.
Screening O=C(/C=C/c1cccs1)c1ccc([N+](=O)[O-])cc1 returned UBC13 polyUb -6, SENP7 inh -5, SENP6 block -10, SENP8 block-1 -7, Apaf1 inhib -2, SENP8 block-2 50* and SENP8 inh conf 8.
CC1(C(=O)NS(=O)(=O)c2cccc(OC(F)F)c2)CCN1C(=O)CC(c1ccccc1)c1ccccc1 (centres undefined) was read as SENP8 block-2 23.
For COC(=O)C1=C(C)N(C2CCCCC2)C(=O)C1 the results were UBC13 polyUb 3, SENP7 inh 4, SENP6 block 1, SENP8 block-1 4, Apaf1 inhib -4, SENP8 block-2 42* and SENP8 inh conf 6.
Cn1cnc2c(=O)[nH]cc([N+](=O)[O-])c21 was read as UBC13 polyUb -15, SENP7 inh 12, SENP6 block 9, SENP8 block-1 4, Apaf1 inhib 12, SENP8 block-2 84* and SENP8 inh conf 59*.
For CN(CC(=O)NCC1CCCCC1)CC(=O)Nc1ccc(F)cc1 the results were UBC13 polyUb -6, SENP7 inh -8, SENP6 block -21, SENP8 block-1 -12, Apaf1 inhib 17 and SENP8 block-2 9.
